Results as given in ChEMBL document CHEMBL1208755, “5-Nitro-2-furoic acid hydrazones: design, synthesis and in vitro antimycobacterial evaluation against log and starved phase cultures” (Bioorg Med Chem Lett, 2010).
Values after ≈ are worked out from the molar mass of the structure shown.

What was measured:
[1] = tested on: Mycobacterium tuberculosis; experiment: Antimicrobial activity aagainst Mycobacterium tuberculosis ATCC 14468 in log phase by agar dilution method; assay type: functional
Method in brief: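 M. tuberculosis log-phase cultures were tested by agar dilution following NCCLS-type guidance, in duplicate. MIC was taken as the lowest concentration giving complete inhibition of bacterial growth.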

[2] = Antimicrobial activity aagainst Mycobacterium sp. Mc2 in log phase assessed as inhibition of growth; assay type: functional
Method in brief: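 Agar dilution along the lines of NCCLS guidance, run in duplicate on log-phase cultures. MIC is the lowest compound concentration that gives complete inhibition of bacterial growth.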

[3] = Antimicrobial activity aagainst Mycobacterium sp. Mc2 in presence of acetate; assay type: functional
[4] = biological target: T1, Isocitrate lyase (Mycobacterium tuberculosis) (UniProt P9WKK7); experiment: Percent inhibition of Mycobacterium tuberculosis isocitrate lyase (ICL) at 100 uM
T1 sequence (whole entry): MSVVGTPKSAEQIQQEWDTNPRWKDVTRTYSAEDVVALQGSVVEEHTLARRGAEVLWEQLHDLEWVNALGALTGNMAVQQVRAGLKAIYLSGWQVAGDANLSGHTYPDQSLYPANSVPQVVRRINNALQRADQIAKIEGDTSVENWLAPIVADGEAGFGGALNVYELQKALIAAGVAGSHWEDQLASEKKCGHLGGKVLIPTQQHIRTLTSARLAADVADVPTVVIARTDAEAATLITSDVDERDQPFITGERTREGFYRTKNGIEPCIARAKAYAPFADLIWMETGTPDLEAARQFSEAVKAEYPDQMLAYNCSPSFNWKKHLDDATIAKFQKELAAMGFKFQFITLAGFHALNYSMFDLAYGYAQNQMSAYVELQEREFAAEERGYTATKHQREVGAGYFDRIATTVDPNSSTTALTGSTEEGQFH
Method in brief: (§1)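 Isocitrate lyase activity was measured at 37 °C with phenylhydrazine present, reading glyoxylate-phenylhydrazone formation at 324 nm. Percent inhibition was determined at a single concentration.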

[5] = tested on: Mycobacterium tuberculosis; experiment: Antimicrobial activity aagainst Mycobacterium tuberculosis ATCC 14468 in starved phase by agar dilution method; assay type: functional
Method in brief: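 Six-week nutrient-starved M. tuberculosis cells were tested by agar dilution in duplicate, following a literature procedure. MIC was taken as the lowest concentration giving complete inhibition of growth.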

[6] = biological target: T1, Isocitrate lyase (Mycobacterium tuberculosis); experiment: Percent inhibition of Mycobacterium tuberculosis isocitrate lyase (ICL) at 10 uM; method in brief: as §1
[7] = Cytotoxicity against african green monkey Vero cells after 72 hrs by MTT assay; assay type: cell-based; conditions: chlorocebus sabaeus

O=C(N/N=C/c1ccc(O)cc1)c1ccc([N+](=O)[O-])o1
MIC [1]: > 45.4 µM
MIC [2]: > 45.4 µM
MIC [3]: 45.4 µM

O=C(N/N=C/c1ccc(Br)cc1)c1ccc([N+](=O)[O-])o1
MIC [1]: 18.5 µM (≈ 6.25 µg/mL)
MIC [2]: 73.9 µM (≈ 25 µg/mL)
MIC [3]: 37 µM

O=C(N/N=C/c1cccc(Br)c1)c1ccc([N+](=O)[O-])o1
MIC [1]: 18.5 µM (≈ 6.25 µg/mL)
MIC [2]: 37 µM (≈ 12.5 µg/mL)
MIC [3]: 37 µM

O=C(O)CC[N+](=O)[O-]
inhibition [4]: 63.2%

COc1cc(/C=N/NC(=O)c2ccc([N+](=O)[O-])o2)ccc1O
MIC [1]: 41 µM (≈ 12.5 µg/mL)
MIC [2]: 81.9 µM (≈ 25 µg/mL)
MIC [3]: 20.5 µM

C/C(=N\NC(=O)c1ccc([N+](=O)[O-])o1)c1ccccc1O
MIC [1]: > 43.2 µM
MIC [2]: > 43.2 µM
MIC [3]: > 43.2 µM

Cc1ccc(/C=N/NC(=O)c2ccc([N+](=O)[O-])o2)cc1
MIC [5]: 91.5 µM (≈ 25 µg/mL)
inhibition [6]: 19.8%
MIC [1]: 11.4 µM (≈ 3.13 µg/mL)
CC50 at 72 h [7]: > 229 µM
MIC [2]: 45.7 µM (≈ 12.5 µg/mL)
MIC [3]: 22.9 µM

C/C(=N\NC(=O)c1ccc([N+](=O)[O-])o1)c1ccccc1
MIC [5]: 45.7 µM (≈ 12.5 µg/mL)
inhibition [6]: 34.9%
MIC [1]: 11.4 µM (≈ 3.13 µg/mL)
CC50 at 72 h [7]: > 229 µM
MIC [2]: 45.7 µM (≈ 12.5 µg/mL)
MIC [3]: 45.7 µM

O=C(N/N=C/c1ccc([N+](=O)[O-])o1)c1ccc([N+](=O)[O-])o1
MIC [5]: 10.6 µM (≈ 3.13 µg/mL)
inhibition [6]: 86.8%
MIC [1]: 2.65 µM (≈ 0.78 µg/mL)
CC50 at 72 h [7]: 213 µM
MIC [2]: 0.68 µM (≈ 0.2 µg/mL)
MIC [3]: 5.3 µM

O=C(N/N=C/c1ccc(Cl)cc1)c1ccc([N+](=O)[O-])o1
MIC [1]: 21.3 µM (≈ 6.25 µg/mL)
MIC [2]: 42.6 µM (≈ 12.5 µg/mL)
MIC [3]: 10.7 µM

O=C(N/N=C/c1ccccc1[N+](=O)[O-])c1ccc([N+](=O)[O-])o1
MIC [5]: 41.1 µM (≈ 12.5 µg/mL)
inhibition [6]: 46.8%
MIC [1]: 10.3 µM (≈ 3.13 µg/mL)
CC50 at 72 h [7]: 206 µM
MIC [2]: 10.3 µM (≈ 3.13 µg/mL)
MIC [3]: 10.3 µM

C/C(=N\NC(=O)c1ccc([N+](=O)[O-])o1)c1ccc(F)cc1
MIC [5]: 21.5 µM (≈ 6.25 µg/mL)
inhibition [6]: 28.1%
MIC [1]: 5.35 µM (≈ 1.56 µg/mL)
CC50 at 72 h [7]: 215 µM
MIC [2]: 21.5 µM (≈ 6.25 µg/mL)
MIC [3]: 42.9 µM

O=C(N/N=C/c1ccc([N+](=O)[O-])cc1)c1ccc([N+](=O)[O-])o1
MIC [1]: 20.6 µM (≈ 6.25 µg/mL)
MIC [2]: 82.2 µM (≈ 25 µg/mL)
MIC [3]: 20.6 µM

C/C(=N\NC(=O)c1ccc([N+](=O)[O-])o1)c1ccc([N+](=O)[O-])cc1
MIC [5]: 19.6 µM (≈ 6.25 µg/mL)
inhibition [6]: 48.9%
MIC [1]: 9.84 µM (≈ 3.13 µg/mL)
CC50 at 72 h [7]: > 197 µM
MIC [2]: 19.6 µM (≈ 6.25 µg/mL)
MIC [3]: 19.6 µM

C/C(=N\NC(=O)c1ccc([N+](=O)[O-])o1)c1ccc(C)cc1
MIC [5]: 43.5 µM (≈ 12.5 µg/mL)
inhibition [6]: 32.5%
MIC [1]: 10.9 µM (≈ 3.13 µg/mL)
CC50 at 72 h [7]: > 218 µM
MIC [2]: 43.5 µM (≈ 12.5 µg/mL)
MIC [3]: 43.5 µM

O=C(N/N=C/c1ccco1)c1ccc([N+](=O)[O-])o1
MIC [1]: 25.1 µM (≈ 6.25 µg/mL)
MIC [2]: 50.2 µM (≈ 12.5 µg/mL)
MIC [3]: 25.1 µM

COc1ccc(/C=N/NC(=O)c2ccc([N+](=O)[O-])o2)cc1
MIC [1]: 21.6 µM (≈ 6.25 µg/mL)
MIC [2]: 43.2 µM (≈ 12.5 µg/mL)
MIC [3]: 21.6 µM

O=C(N/N=C/c1ccccc1C(F)(F)F)c1ccc([N+](=O)[O-])o1
MIC [5]: 19.1 µM (≈ 6.25 µg/mL)
inhibition [6]: 30.1%
MIC [1]: 4.76 µM (≈ 1.56 µg/mL)
CC50 at 72 h [7]: > 191 µM
MIC [2]: 4.76 µM (≈ 1.56 µg/mL)
MIC [3]: 9.56 µM

NNC(=O)c1ccncc1 [ISONIAZID]
MIC [5]: > 91.1 µM
MIC [1]: 0.72 µM (≈ 0.0987 µg/mL)
CC50 at 72 h [7]: > 456 µM
MIC [2]: 45.6 µM (≈ 6.25 µg/mL)
MIC [3]: > 91.1 µM

C/C(=N\NC(=O)c1ccc([N+](=O)[O-])o1)c1ccc(Br)cc1
MIC [5]: 17.8 µM (≈ 6.25 µg/mL)
inhibition [6]: 73.1%
MIC [1]: 8.88 µM (≈ 3.13 µg/mL)
CC50 at 72 h [7]: > 178 µM
MIC [2]: 17.8 µM (≈ 6.25 µg/mL)
MIC [3]: 4.43 µM

CO[C@H]1/C=C/O[C@@]2(C)Oc3c(C)c(O)c4c(O)c(c(/C=N/N5CCN(C)CC5)c(O)c4c3C2=O)NC(=O)/C(C)=C\C=C\[C@H](C)[C@H](O)[C@@H](C)[C@@H](O)[C@@H](C)[C@H](OC(C)=O)[C@@H]1C [RIFAMPIN]
MIC [5]: > 15.2 µM
MIC [1]: 0.48 µM (≈ 0.395 µg/mL)
CC50 at 72 h [7]: > 75.9 µM
MIC [2]: 1.89 µM (≈ 1.56 µg/mL)
MIC [3]: > 15.2 µM

O=C(N/N=C/c1ccccc1)c1ccc([N+](=O)[O-])o1
MIC [1]: 48.2 µM (≈ 12.5 µg/mL)
MIC [2]: 192 µM (≈ 49.8 µg/mL)
MIC [3]: 48.2 µM

O=C(N/N=C/c1c(Cl)cccc1Cl)c1ccc([N+](=O)[O-])o1
MIC [1]: 19 µM (≈ 6.25 µg/mL)
MIC [2]: 76.2 µM (≈ 25 µg/mL)
MIC [3]: 38.1 µM

O=C(N/N=C/c1ccc(F)cc1)c1ccc([N+](=O)[O-])o1
MIC [1]: 22.5 µM (≈ 6.25 µg/mL)
MIC [2]: 90.2 µM (≈ 25 µg/mL)
MIC [3]: 45.1 µM
